These results are taken from PMC8637866 (RSC Chemical Biology, 2021).

The subject of one experiment is human PTHR1. The experiment is described as follows: cAMP stimulation by PTH1–34 CLAMPs on receptor cells. Type of experiment: cell-based. The conditions noted are these: HEK293 cells (receptor cells) that express human PTHR1; Fig. 5 (legend: PTHR1-6E-HEK).
In the next experiment the test system is neg-HEK cells. The experiment is described as follows: Flow cytometry binding of VHH–biotin–PTH conjugates to neg-HEK cells. The conditions noted are these: for EC50: read-out: Binding EC50, Neg-HEK, 1 h on ice, streptavidin–PE, flow cytometry (MFI), mean of three independent experiments. A digest of the protocol:
(§1)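 Adherent cells were detached with trypsin, washed, resuspended in PBS, and stained for 1 h on ice with graded concentrations of biotin-labelled VHH–PTH1–11 conjugates. Cells were washed, stained with streptavidin–PE, and analysed by flow cytometry. Line 1 used PTHR1-6E-HEK cells (HEK293 expressing PTHR1 with the 6E tag in the extracellular domain); line 2 used parental HEK293 cells. Median fluorescence intensity was fitted to sigmoidal curves, with maximal staining expressed relative to the MHC-I conjugate; three independent experiments.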
A general note: Flow cytometry measures light scatter and fluorescence of single cells or particles in a stream.

A further experiment concerns the target T1, PTHR1-6E (Homo sapiens, UniProt Q03431, A83I/D81R/G76A/K80A/K82Q/P78E/R79L/S71Q/S73D/S75E/T74Q).
T1 sequence (Q03431 23-593 S71Q/S73D/T74Q/S75E/G76A/P78E/R79L/K80A/D81R/K82Q/A83I limits assumed): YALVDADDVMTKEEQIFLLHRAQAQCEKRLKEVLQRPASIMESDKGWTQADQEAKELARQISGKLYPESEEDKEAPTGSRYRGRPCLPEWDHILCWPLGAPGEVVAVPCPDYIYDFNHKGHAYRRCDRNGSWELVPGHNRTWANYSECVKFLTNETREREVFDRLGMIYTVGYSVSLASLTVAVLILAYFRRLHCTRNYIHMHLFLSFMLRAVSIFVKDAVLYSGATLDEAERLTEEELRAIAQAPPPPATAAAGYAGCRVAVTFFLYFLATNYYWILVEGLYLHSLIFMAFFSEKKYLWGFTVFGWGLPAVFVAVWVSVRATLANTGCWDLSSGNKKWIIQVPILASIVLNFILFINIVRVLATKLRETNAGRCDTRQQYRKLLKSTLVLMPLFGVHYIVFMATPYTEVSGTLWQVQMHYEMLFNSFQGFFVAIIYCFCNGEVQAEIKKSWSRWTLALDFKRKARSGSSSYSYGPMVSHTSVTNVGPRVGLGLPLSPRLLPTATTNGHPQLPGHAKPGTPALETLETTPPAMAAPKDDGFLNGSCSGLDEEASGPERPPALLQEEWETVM
The experiment is described as follows: cAMP response. Type of experiment: cell-based. A digest of the protocol: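 HEK293 cells stably expressing PTHR1 carrying the 6E tag plus a cAMP-responsive luciferase (Glosensor) were treated with graded concentrations of VHH–PTH1–11 conjugates. cAMP was read as luminescence. EC50 came from a sigmoidal dose–response fit with variable slope, using replicate wells per experiment and three independent experiments.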

For another experiment, the system named is PTHR1-6E-HEK cells. The experiment is described as follows: Flow cytometry binding of VHH–biotin–PTH conjugates to PTHR1-6E-HEK cells. Details: species or system human. A digest of the protocol: as §1

No end group written: not given here.

As for “VHHGFP–PTH1–34: CLAMP of PTH1–34 conjugated to VHH that targets GFP (SVSEIQLMHNLGKHLNSMERVEWLRKKLQDVHNF; also: conjugated to anti-GFP VHH (with biotin); UniProt P01270 32-65, looked up, fragment)”, in the experiment with human PTHR1, the “cAMP stimulation compared with PTH1–34 (in words)” value is reported as “performed similarly to PTH1–34 itself”. Regarding “VHHMHC-II–PTH1–34: CLAMP of PTH1–34 conjugated to VHH that targets murine MHC-II (SVSEIQLMHNLGKHLNSMERVEWLRKKLQDVHNF; Parathyroid hormone conjugated to anti-MHC-II VHH; UniProt P01270 32-65, looked up, fragment)”, in the experiment on human PTHR1, the “cAMP stimulation compared with PTH1–34 (in words)” value is given as “performed similarly to PTH1–34 itself”. Turning to “VHHa5b1–PTH1–11: conjugate of VHHα5β1 (targets integrin α5β1), biotin and PTH1–11 (SVSEIQLMHNL; also: conjugated to anti-integrin α5β1 VHH and biotin; UniProt P01270 32-42, looked up, fragment)”, in the experiment with neg-HEK cells, the EC50 (as a rule, the concentration giving half of the maximal effect) stood at 3 nM.

On to “VHHMHC-I–PTH1–11: conjugate of VHHMHC-I (targets human β2-microglobulin, previously Nb30), biotin and PTH1–11 (SVSEIQLMHNL; also: conjugated to anti-β2-microglobulin VHH and biotin; UniProt P01270 32-42, looked up, fragment)”, for which the EC50 in the experiment with neg-HEK cells came out at 4.3 nM. The “stimulation of cAMP responses (in words)” value in the experiment with PTHR1-6E (PTHR1-6E-HEK cells, Fig. 2e and Table 1) was “essentially inactive in stimulating cAMP responses”. In the case of “VHH6E–PTH1–11: conjugate of VHH6E (binds UBC6E epitope tag), biotin and PTH1–11 (SVSEIQLMHNL; also: conjugated to VHH6E nanobody and biotin; UniProt P01270 32-42, looked up, fragment)”, in the experiment on neg-HEK cells (HEK-neg cells), the “maximal staining (in words)” value is recorded as “a The maximal staining for VHH6E–PTH1–11 on HEK-neg cells was very weak, so binding EC50 values were not determined (ND)”. In addition, the “staining signal compared with VHHMHC-I (in words)” value in the experiment with PTHR1-6E-HEK cells is on record as “stronger signal than staining with VHHMHC-I”. Regarding `CC[C@H](C)[C@H](NC(=O)[C@H](CCC(=O)O)NC(=O)[C@H](CO)NC(=O)[C@@H](NC(=O)[C@@H](N)CO)C(C)C)C(=O)N[C@@H](CCC(N)=O)C(=O)N[C@@H](CC(C)C)C(=O)N[C@@H](CCSC)C(=O)N[C@@H](Cc1c[nH]cn1)C(=O)N[C@@H](CC(N)=O)C(=O)N[C@@H](CC(C)C)C(=O)NCC(=O)N[C@@H](CCCCN)C(=O)N[C@@H](Cc1c[nH]cn1)C(=O)N[C@@H](CC(C)C)C(=O)N[C@@H](CC(N)=O)C(=O)N[C@@H](CO)C(=O)N[C@@H](CCSC)C(=O)N[C@@H](CCC(=O)O)C(=O)N[C@@H](CCCNC(=N)N)C(=O)N[C@H](C(=O)N[C@@H](CCC(=O)O)C(=O)N[C@@H](Cc1c[nH]c2ccccc12)C(=O)N[C@@H](CC(C)C)C(=O)N[C@@H](CCCNC(=N)N)C(=O)N[C@@H](CCCCN)C(=O)N[C@@H](CCCCN)C(=O)N[C@@H](CC(C)C)C(=O)N[C@@H](CCC(N)=O)C(=O)N[C@@H](CC(=O)O)C(=O)N[C@H](C(=O)N[C@@H](Cc1c[nH]cn1)C(=O)N[C@@H](CC(N)=O)C(=O)N[C@@H](Cc1ccccc1)C(=O)N[C@@H](CS)C(N)=O)C(C)C)C(C)C` [PTH1–34, reference compound], the EC50 at PTHR1-6E was 0.18 nM.
